Experimental data taken from ChEMBL document CHEMBL4732181, “Pyrazolo[3,4-d]pyrimidine-based dual EGFR T790M/HER2 inhibitors: Design, synthesis, structure-activity relationship and biological activity as potential antitumor and anticonvulsant agents” (Eur J Med Chem, 2021).

Columns and labels:
Mus musculus [1] = assay: Anticonvulsant activity against mouse model of LiCa/pilocarpine-induced status epilepticus assessed as spectral edge frequency at 20 mg/kg, po for 10 days by EEG method relative to control; type: functional; conditions: time 10 day
How it was run: (§1)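 Male mice (20-30 g), five per group, dosed orally once daily for 10 days. Status epilepticus was then induced with LiCa (3 mEq/kg i.p.), atropine sulfate (1 mg/kg i.p.) 30 min before pilocarpine, and pilocarpine HCl (300 mg/kg i.p.) 2 h after LiCa. Normal controls received oral distilled water. Comparators were untreated SE, phenytoin and lamotrigine. One-way ANOVA with Tukey post-hoc; mean ± SD.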

Mus musculus [2] = assay: Anticonvulsant activity against mouse model of LiCa/pilocarpine-induced status epilepticus assessed as alpha at 20 mg/kg, po for 10 days by EEG method relative to control; type: functional; conditions: time 10 day; how it was run: as §1
Mus musculus [3] = assay: Anticonvulsant activity against mouse model of LiCa/pilocarpine-induced status epilepticus assessed as total power at 20 mg/kg, po for 10 days by EEG method relative to control; type: functional; conditions: time 10 day; how it was run: as §1
Mus musculus [4] = assay: Anticonvulsant activity against mouse model of LiCa/pilocarpine-induced status epilepticus assessed as theta at 20 mg/kg, po for 10 days by EEG method relative to control; type: functional; conditions: time 10 day; how it was run: as §1
Mus musculus [5] = assay: Anticonvulsant activity against mouse model of LiCa/pilocarpine-induced status epilepticus assessed as Glutamate level in brain at 20 mg/kg, po for 10 days by ELISA relative to control; type: functional; conditions: time 10 day; how it was run: as §1
Mus musculus [6] = assay: Anticonvulsant activity against mouse model of LiCa/pilocarpine-induced status epilepticus assessed as power pV2 at 20 mg/kg, po for 10 days by EEG method relative to control; type: functional; conditions: time 10 day; how it was run: as §1
Mus musculus [7] = assay: Anticonvulsant activity against mouse model of LiCa/pilocarpine-induced status epilepticus assessed as amplitude at 20 mg/kg, po for 10 days by EEG method relative to control; type: functional; conditions: time 10 day; how it was run: as §1
Mus musculus [8] = assay: Anticonvulsant activity against mouse model of LiCa/pilocarpine-induced status epilepticus assessed as GSH level in brain at 20 mg/kg, po for 10 days by calorimetric method relative to control; type: functional; conditions: time 10 day; how it was run: as §1
Mus musculus [9] = assay: Anticonvulsant activity against mouse model of LiCa/pilocarpine-induced status epilepticus assessed as GABA level in brain at 20 mg/kg, po for 10 days by ELISA relative to control; type: functional; conditions: time 10 day; how it was run: as §1
Mus musculus [10] = assay: Anticonvulsant activity against mouse model of LiCa/pilocarpine-induced status epilepticus assessed as mean power frequency at 20 mg/kg, po for 10 days by EEG method relative to control; type: functional; conditions: time 10 day; how it was run: as §1
WI-38 = assay: Cytotoxicity against human WI-38 cells assessed as reduction in cell viability after 48 hrs by MTT assay; type: cell-based; conditions: WI-38, 48 h
How it was run: (§2)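 Cells from ATCC grown in DMEM with 10% FBS, insulin and 1% penicillin-streptomycin. Plated at 1.2-1.8 × 10,000 cells/well for 24 h, then exposed to compounds in DMSO vehicle for 48 h. MTT 0.5 mg/ml added for 2 h; absorbance read at 570 nm. Experiments run in triplicate.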

Mus musculus [11] = assay: Anticonvulsant activity against mouse model of LiCa/pilocarpine-induced status epilepticus assessed as total power density at 20 mg/kg, po for 10 days by EEG method relative to control; type: functional; conditions: time 10 day; how it was run: as §1
Mus musculus [12] = assay: Anticonvulsant activity against mouse model of LiCa/pilocarpine-induced status epilepticus assessed as MDA level in brain at 20 mg/kg, po for 10 days by calorimetric method relative to control; type: functional; conditions: time 10 day; how it was run: as §1
Mus musculus [13] = assay: Anticonvulsant activity against mouse model of LiCa/pilocarpine-induced status epilepticus assessed as delta at 20 mg/kg, po for 10 days by EEG method relative to control; type: functional; conditions: time 10 day; how it was run: as §1
Mus musculus [14] = assay: Anticonvulsant activity against mouse model of LiCa/pilocarpine-induced status epilepticus assessed as amplitude density at 20 mg/kg, po for 10 days by EEG method relative to control; type: functional; conditions: time 10 day; how it was run: as §1
MCF7 = assay: Cytotoxicity against human MCF7 cells assessed as reduction in cell viability after 48 hrs by MTT assay; type: functional, cell-based; conditions: MCF7, 48 h; how it was run: as §2
[15] = biological target: Epidermal growth factor receptor (Homo sapiens, UniProt P00533, T790M); assay: Inhibition of EGFR T790M mutant (unknown origin)
[16] = biological target: T1, Receptor tyrosine-protein kinase erbB-2 (Homo sapiens, UniProt P04626); assay: Inhibition of HER2 (unknown origin) at 10 uM relative to control
How it was run: (§3)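 Cell-free immunoassay kit measuring EGFR T790M/HER2 kinase inhibition. Percent inhibition screened at 10 µM. IC50 obtained from four concentrations (0.01-10 µM) by fitting E(%) = Emax/(1+[I]/ID50) to a dose-response curve. Mean of two independent replicates.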

[17] = biological target: T1, Receptor tyrosine-protein kinase erbB-2; assay: Inhibition of HER2 (unknown origin); how it was run: as §3

T1 sequence (P04626 whole entry): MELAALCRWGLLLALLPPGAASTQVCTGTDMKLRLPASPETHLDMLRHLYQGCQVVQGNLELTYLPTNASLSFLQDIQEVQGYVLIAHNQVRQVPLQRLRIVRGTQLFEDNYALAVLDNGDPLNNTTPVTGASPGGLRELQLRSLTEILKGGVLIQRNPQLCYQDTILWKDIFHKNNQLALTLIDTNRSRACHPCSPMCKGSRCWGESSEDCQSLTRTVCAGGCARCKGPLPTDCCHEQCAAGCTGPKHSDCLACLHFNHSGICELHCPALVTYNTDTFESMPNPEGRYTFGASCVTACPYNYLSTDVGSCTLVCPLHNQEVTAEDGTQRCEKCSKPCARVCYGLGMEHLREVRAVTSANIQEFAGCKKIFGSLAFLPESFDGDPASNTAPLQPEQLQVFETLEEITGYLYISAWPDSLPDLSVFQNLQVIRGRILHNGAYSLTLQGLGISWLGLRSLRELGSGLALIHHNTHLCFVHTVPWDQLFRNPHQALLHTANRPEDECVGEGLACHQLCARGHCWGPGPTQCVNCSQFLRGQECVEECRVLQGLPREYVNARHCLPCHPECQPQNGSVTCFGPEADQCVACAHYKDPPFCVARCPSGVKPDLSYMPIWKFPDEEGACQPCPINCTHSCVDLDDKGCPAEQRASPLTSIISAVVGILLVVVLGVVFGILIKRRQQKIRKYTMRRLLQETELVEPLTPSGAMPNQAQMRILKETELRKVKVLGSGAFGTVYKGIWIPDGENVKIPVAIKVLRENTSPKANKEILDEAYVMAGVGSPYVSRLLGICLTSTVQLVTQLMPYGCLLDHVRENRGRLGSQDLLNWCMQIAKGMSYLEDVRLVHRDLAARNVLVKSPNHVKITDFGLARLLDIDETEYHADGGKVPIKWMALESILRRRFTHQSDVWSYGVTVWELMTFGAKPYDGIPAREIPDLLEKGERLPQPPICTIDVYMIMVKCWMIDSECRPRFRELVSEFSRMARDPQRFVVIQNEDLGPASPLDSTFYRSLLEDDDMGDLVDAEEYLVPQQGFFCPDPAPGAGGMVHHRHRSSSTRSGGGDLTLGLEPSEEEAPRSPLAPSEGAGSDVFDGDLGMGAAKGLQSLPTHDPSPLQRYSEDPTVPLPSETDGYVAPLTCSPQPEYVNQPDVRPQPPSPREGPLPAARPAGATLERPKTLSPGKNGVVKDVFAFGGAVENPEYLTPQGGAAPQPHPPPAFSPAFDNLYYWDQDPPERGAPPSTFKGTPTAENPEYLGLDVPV
Epidermal growth factor receptor, sequence (P00533 25-1210 T790M limits assumed): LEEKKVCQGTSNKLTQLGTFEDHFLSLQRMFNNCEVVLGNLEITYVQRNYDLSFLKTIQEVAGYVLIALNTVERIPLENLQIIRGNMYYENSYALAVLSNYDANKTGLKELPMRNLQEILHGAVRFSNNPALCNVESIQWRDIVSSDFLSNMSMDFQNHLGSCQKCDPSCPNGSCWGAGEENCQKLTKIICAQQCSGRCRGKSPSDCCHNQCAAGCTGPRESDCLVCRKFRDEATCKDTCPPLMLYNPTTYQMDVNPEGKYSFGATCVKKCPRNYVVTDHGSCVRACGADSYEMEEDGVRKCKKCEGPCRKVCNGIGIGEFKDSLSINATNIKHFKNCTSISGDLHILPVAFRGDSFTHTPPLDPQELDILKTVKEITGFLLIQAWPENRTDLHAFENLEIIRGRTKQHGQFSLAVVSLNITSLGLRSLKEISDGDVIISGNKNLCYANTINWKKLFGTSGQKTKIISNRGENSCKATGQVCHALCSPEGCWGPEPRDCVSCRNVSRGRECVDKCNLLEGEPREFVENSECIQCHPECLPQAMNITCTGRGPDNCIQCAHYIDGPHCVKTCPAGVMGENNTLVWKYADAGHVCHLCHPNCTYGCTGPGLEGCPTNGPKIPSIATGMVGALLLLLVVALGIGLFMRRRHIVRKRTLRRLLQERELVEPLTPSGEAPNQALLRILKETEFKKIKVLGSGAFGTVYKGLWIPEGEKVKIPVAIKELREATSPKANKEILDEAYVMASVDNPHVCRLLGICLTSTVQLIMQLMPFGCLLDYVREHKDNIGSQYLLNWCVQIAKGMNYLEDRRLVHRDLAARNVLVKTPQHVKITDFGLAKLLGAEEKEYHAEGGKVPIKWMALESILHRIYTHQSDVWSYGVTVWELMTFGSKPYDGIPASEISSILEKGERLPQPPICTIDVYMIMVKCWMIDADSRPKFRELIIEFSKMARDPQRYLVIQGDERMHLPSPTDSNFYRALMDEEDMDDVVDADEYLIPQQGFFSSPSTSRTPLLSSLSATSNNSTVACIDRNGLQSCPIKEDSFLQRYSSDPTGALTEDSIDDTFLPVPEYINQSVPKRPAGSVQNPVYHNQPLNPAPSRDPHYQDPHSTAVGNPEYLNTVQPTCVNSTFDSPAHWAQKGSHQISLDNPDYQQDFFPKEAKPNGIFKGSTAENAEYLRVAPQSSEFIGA

Row | Compound | Activity (Mus musculus [1]) [%] | Activity (Mus musculus [2]) [%] | Activity (Mus musculus [3]) [%] | Activity (Mus musculus [4]) [%] | Activity (Mus musculus [5]) [%] | Activity (Mus musculus [6]) [%] | Activity (Mus musculus [7]) [%] | Activity (Mus musculus [8]) [%] | Activity (Mus musculus [9]) [%] | Activity (Mus musculus [10]) [%] | IC50 (WI-38) [nM] | Activity (Mus musculus [11]) [%] | Activity (Mus musculus [12]) [%] | Activity (Mus musculus [13]) [%] | Activity (Mus musculus [14]) [%] | IC50 (MCF7) [nM] | IC50 [15] [nM] | inhibition [16] [%] | IC50 [17] [nM]
1 | Cc1nn(-c2ccccc2)c2nc(C(=O)N3NC(=O)/C(=C/c4ccc(Cl)cc4)N=C3c3ccccc3)[nH]c(=O)c12 | -17.28 | 18.91 | 19.53 | 34.07 | -50.65 | 134.23 | 76 | 174.47 | 74.77 | -27.57 | 31.8 | 202.67 | -53.49 | 270.93 | 77.2 | 44.3 | – | – | –
2 | Cc1nn(-c2ccccc2)c2nc(CC(=O)N3NC(=O)/C(=C\c4ccccc4)N=C3c3ccccc3)[nH]c(=O)c12 | -17.45 | 33.49 | 2.33 | 31.8 | -50.88 | 136.74 | 63.11 | 69.18 | 52.65 | -23.98 | 47.2 | 202.38 | -56.93 | 264.32 | 62.01 | – | 656 | 83.6 | 872
3 | Cc1ccc(C2=N/C(=C\c3ccccc3)C(=O)NN2C(=O)c2nc3c(c(C)nn3-c3ccccc3)c(=O)[nH]2)cc1 | -22.26 | 9.13 | 15.45 | 32.01 | -72.91 | 143.79 | 62.22 | 173.91 | 59.73 | -37.93 | 24.5 | 210.16 | -66.18 | 241.85 | 36.17 | – | – | – | –
